ChEMBL document CHEMBL1129978, “Effect of structural modification of enol-carboxamide-type nonsteroidal antiinflammatory drugs on COX-2/COX-1 selectivity” (J Med Chem, 1997)

Tests used:
[1] = molecular target: T1, Prostaglandin G/H synthase 1 (Homo sapiens, UniProt P23219); test: Inhibition of human Prostaglandin G/H synthase 1 at 0.1 ug/mL expressed as mean percent inhibition of control PGE-2 production
In short: (§1)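 Human COX-1 and COX-2 genes expressed in a baculovirus system; microsomes prepared from High Five insect cells and used as the enzyme source. Activity read as PGE2 production. Each dose run in duplicate wells within each experiment, and values given as mean percent inhibition of control PGE2.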

[2] = molecular target: T1, Prostaglandin G/H synthase 1; test: Inhibition of human Prostaglandin G/H synthase 1 at 1 ug/mL expressed as mean percent inhibition of control PGE-2 production; in short: as §1
[3] = molecular target: T2, Prostaglandin G/H synthase 2 (Homo sapiens, UniProt P35354); test: Concentration of drug that causes a 50% decrease in the maximal inhibition of Prostaglandin G/H synthase 2 activity as measured by PGE2 production('+' indicates 90-110% inhibition)
T2 sequence (P35354 whole entry): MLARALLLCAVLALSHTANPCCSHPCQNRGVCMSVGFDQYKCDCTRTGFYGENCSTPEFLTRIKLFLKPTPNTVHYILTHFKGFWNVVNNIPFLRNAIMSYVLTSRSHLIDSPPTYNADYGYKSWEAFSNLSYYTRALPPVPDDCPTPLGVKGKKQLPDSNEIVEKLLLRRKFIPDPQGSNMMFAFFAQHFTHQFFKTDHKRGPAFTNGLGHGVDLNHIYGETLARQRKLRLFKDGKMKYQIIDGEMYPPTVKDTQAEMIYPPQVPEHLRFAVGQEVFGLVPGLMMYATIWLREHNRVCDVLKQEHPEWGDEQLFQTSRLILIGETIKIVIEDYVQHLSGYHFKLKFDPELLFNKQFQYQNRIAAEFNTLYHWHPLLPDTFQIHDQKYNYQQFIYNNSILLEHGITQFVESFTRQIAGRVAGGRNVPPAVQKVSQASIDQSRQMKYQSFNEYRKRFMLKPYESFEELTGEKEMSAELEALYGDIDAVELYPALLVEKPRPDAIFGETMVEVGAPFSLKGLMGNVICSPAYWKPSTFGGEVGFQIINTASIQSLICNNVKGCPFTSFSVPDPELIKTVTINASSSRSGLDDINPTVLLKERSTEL

[4] = molecular target: T1, Prostaglandin G/H synthase 1; test: Inhibition of human Prostaglandin G/H synthase 1 at 10 ug/mL expressed as mean percent inhibition of control PGE-2 production; in short: as §1
[5] = molecular target: T1, Prostaglandin G/H synthase 1; test: Concentration of drug that causes a 50% decrease in the maximal inhibition of Prostaglandin G/H synthase 1 activity as measured by PGE2 production('+' indicates 90-110% inhibition); in short: as §1

T1 sequence (P23219 whole entry): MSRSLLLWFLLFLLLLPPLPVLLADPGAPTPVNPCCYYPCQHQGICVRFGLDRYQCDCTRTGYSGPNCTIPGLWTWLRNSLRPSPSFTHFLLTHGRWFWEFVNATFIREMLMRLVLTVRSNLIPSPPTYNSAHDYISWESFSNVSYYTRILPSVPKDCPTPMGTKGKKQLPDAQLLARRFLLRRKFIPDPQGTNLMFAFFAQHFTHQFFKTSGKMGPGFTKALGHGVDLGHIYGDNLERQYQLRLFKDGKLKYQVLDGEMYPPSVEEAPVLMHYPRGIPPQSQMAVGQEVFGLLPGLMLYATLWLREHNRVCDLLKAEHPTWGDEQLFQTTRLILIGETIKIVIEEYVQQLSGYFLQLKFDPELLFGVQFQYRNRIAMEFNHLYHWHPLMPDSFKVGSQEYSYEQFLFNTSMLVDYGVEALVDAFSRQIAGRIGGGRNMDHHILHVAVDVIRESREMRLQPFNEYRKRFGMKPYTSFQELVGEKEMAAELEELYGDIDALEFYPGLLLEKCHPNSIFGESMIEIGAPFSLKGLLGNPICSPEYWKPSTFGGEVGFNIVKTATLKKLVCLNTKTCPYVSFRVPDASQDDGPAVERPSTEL

SMILES	inhibition [1]	inhibition [2]	IC50 [3]	inhibition [4]	IC50 [5]
CN1C(O)=C(C(=O)Nc2ccccc2Cl)c2cc(Cl)ccc2S1(=O)=O	94%	100%	8 nM	100%	41 nM
Cc1ccc2c(c1)S(=O)(=O)N(C)C(C(=O)Nc1ccccc1)=C2O	2%	28%		28%	
CN1C(O)=C(C(=O)Nc2ccccc2Cl)c2cc(Cl)c(Cl)cc2S1(=O)=O	28%	97%		100%	
CCn1c2c(c3ccccc31)S(=O)(=O)N(C)C(C(=O)Nc1ccccc1)=C2O	-9%	0%		5%	
Cc1cnc(NC(=O)C2=C(O)c3ccc4ccccc4c3S(=O)(=O)N2C)s1	80%	100%		100%	
O=C(Nc1ccccn1)C1=C(O)c2ccccc2SC1	-1%	34%		83%	
Cc1nc(NC(=O)C2=C(O)c3ccccc3S(=O)(=O)N2C)sc1C	1%	22%		66%	
CN1C(O)=C(C(=O)Nc2ccccc2)c2c(ccc3ccccc23)S1(=O)=O	18%	54%		72%	
CN1C(O)=C(C(=O)Nc2ccccn2)c2ccccc2S1(=O)=O	10%	17%		53%	
CN1C(C(=O)Nc2nccs2)=C(O)c2c(c3cc(Cl)ccc3n2C)S1(=O)=O	16%	80%		95%	
Cc1ccc2c(c1)/C(=C(\O)Nc1ccc(Cl)cc1Cl)C(=O)N(C)C2=O	79%	100%		100%	
Cc1cc2c(s1)C(C(=O)Nc1ccccn1)=C(O)N(C)S2(=O)=O	15%	53%		82%	
CN1C(C(=O)Nc2ccccc2)=C(O)c2ccccc2S1(=O)=O	-8%	16%		26%	
CN1C(C(=O)Nc2ccccn2)=C(O)c2ccccc2S1(=O)=O	-7%	10%		35%	
CN1C(C(=O)Nc2nc3ccccc3s2)=C(O)c2ccccc2S1(=O)=O	13%	49%		95%	
Cc1cnc(NC(=O)C2=C(O)c3ccc(Cl)cc3S(=O)(=O)N2C)s1	-9%	36%		85%	
Cc1ccc2c(c1)C(O)=C(C(=O)Nc1ccc(Cl)cc1)N(C)S2(=O)=O	0%	-1%		21%	
CN1C(O)=C(C(=O)Nc2ccccc2)c2ccccc2S1(=O)=O	65%	92%		100%	
O=C(Nc1ccc(Cl)cc1Cl)C1=C(O)N(Cc2ccccc2)S(=O)(=O)c2ccc(F)cc21	3%	39%		98%	

SMILES	inhibition [1]	inhibition [2]	IC50 [3]	inhibition [4]	IC50 [5]
COc1ccc2c(c1)c1c(n2C)C(O)=C(C(=O)Nc2ccccn2)N(C)S1(=O)=O	1%	35%		88%	
Cc1cc(NC(=O)C2=C(O)c3ccccc3S(=O)(=O)N2C)no1	-2%	7%		10%	
Cc1ccc2c(c1)S(=O)(=O)N(C)C(O)=C2C(=O)Nc1ccccc1Cl	63%	98%		97%	
CN1C(C(=O)Nc2ccccn2)=C(O)c2ccc(F)cc2S1(=O)=O	3%	26%		74%	
Cc1cnc(NC(=O)C2=C(O)c3cc(F)ccc3S(=O)(=O)N2C)s1	2%	21%		56%	
CN1C(C(=O)Nc2ccccn2)=C(O)c2cc(F)ccc2S1(=O)=O	0%	11%		27%	
CCc1cnc(NC(=O)C2=C(O)c3ccccc3S(=O)(=O)N2C)s1	-4%	23%		30%	
CN1C(C(=O)Nc2ccc(Cl)cc2)=C(O)c2cc(F)ccc2S1(=O)=O	6%	16%		40%	
CC1(C)Sc2ccccc2C(O)=C1C(=O)Nc1cccc(Cl)c1	3%	20%		29%	
Cc1cnc(NC(=O)C2=C(O)c3ccccc3S(=O)(=O)N2)s1	14%	18%		41%	
Cc1cnc(NC(=O)C2=C(O)c3sc(C)cc3S(=O)(=O)N2C)s1	31%	68%		93%	
Cc1cnc(NC(=O)C2=C(O)c3cc(Cl)ccc3SC2C)s1 (stereo not drawn)	12%	20%		30%	
CN1C(O)=C(C(=O)Nc2ccc(F)cc2F)c2cc(F)ccc2S1(=O)=O	22%	73%		97%	
O=C(Nc1cccc(Cl)c1)C1=C(O)c2ccccc2[S+]([O-])C1 (stereo not drawn)	-2%	-2%		38%	
Cc1cnc(NC(=O)C2=C(O)c3cc(Cl)ccc3S(=O)(=O)N2C)s1	11%	26%		62%	
CN1C(C(=O)Nc2ccccn2)=C(O)c2ccc3ccccc3c2S1(=O)=O	29%	78%		100%	
CN1C(C(=O)Nc2nc(C(F)(F)F)cs2)=C(O)c2ccccc2S1(=O)=O	8%	19%		72%	
CN1C(C(=O)Nc2ccccc2)=C(O)c2cc(F)ccc2S1(=O)=O	9%	38%		61%	
O=C(Nc1cccc(Cl)c1)C1=C(O)c2ccccc2S(=O)(=O)C1	6%	41%		84%	

SMILES	inhibition [1]	inhibition [2]	IC50 [3]	inhibition [4]	IC50 [5]
CC1Sc2ccc(Cl)cc2C(O)=C1C(=O)Nc1ccccn1 (stereo not drawn)	14%	25%		30%	
Cc1cnc(NC(=O)C2=C(O)N(C)S(=O)(=O)c3cc(Cl)ccc32)s1	10%	66%		94%	
Cc1cnc(NC(=O)C2=C(O)N(C)S(=O)(=O)c3ccc(Cl)cc32)s1	23%	44%		95%	
CN1C(O)=C(C(=O)Nc2ccccn2)c2ccc(Cl)cc2S1(=O)=O	7%	41%		45%	
Cc1cnc(NC(=O)C2=C(O)c3c(c4ccccc4n3C)S(=O)(=O)N2C)s1	1%	32%		97%	
CN1C(C(=O)c2c[nH]c3ccccc23)=C(O)c2ccccc2S1(=O)=O	13%	3%		24%	
CN1C(O)=C(C(=O)Nc2ccccc2Cl)c2cc(F)ccc2S1(=O)=O	32%	96%		100%	
Cc1cnc(NC(=O)C2=C(O)c3cc(C)sc3S(=O)(=O)N2C)s1	9%	6%		14%	
O=C(Nc1ccccn1)C1=C(O)c2cc(Cl)ccc2SC1	27%	58%		92%	
CN1C(O)=C(C(=O)Nc2nccs2)c2cc3ccccc3cc2S1(=O)=O	-3%	11%		64%	
COc1ccc2c(c1)S(=O)(=O)N(C)C(C(=O)Nc1ccccc1)=C2O	-8%	15%		3%	
O=C(Nc1ccc(Cl)cc1Cl)C1=C(O)N(Cc2ccccc2)S(=O)(=O)c2ccc(Cl)cc21	4%	54%		100%	
CN1C(C(=O)Nc2ccccc2)=C(O)c2c(c3ccccc3n2C)S1(=O)=O	9%	31%		93%	
Cc1ccc2c(c1)S(=O)(=O)N(C)C(C(=O)Nc1ccccn1)=C2O	18%	29%		45%	
CN1C(O)=C(C(=O)Nc2nccs2)c2c(ccc3ccccc23)S1(=O)=O	24%	57%		93%	
Cn1c(C(=O)Nc2nccs2)c(O)c2ccccc2c1=O	2%	11%		37%	
CN1C(C(=O)Nc2ncc(-c3ccccc3)s2)=C(O)c2ccccc2S1(=O)=O	6%	55%		97%	
O=C(Nc1cccc(Cl)c1)C1=C(O)c2cc(Cl)ccc2[S+]([O-])C1 (stereo not drawn)	0%	17%		76%	
CN1C(O)=C(C(=O)Nc2ccc(Cl)cc2Cl)c2c(ccc(Cl)c2Cl)S1(=O)=O	19%	55%		98%	
